Here are results for three molecules from ChEMBL document CHEMBL1136298, “Synthesis of novel C2 and C2-C8 linked pyrrolo[2,1-c][1,4]benzodiazepine-naphthalimide hybrids as DNA-binding agents” (2003).

The structures appear in SMILES notation.

One experiment deals with NCI-H460. Briefly: In vitro anticancer activity against lung NCI-H460 cell line. It counts as functional, Homo sapiens. In outline: (§1)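 Primary screen in a three-cell-line panel of MCF7 (breast), NCI-H460 (lung) and SF-268 (CNS), with each compound tested as one dose at 10⁻⁴ molar.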
The next experiment concerns HL-60. The experiment in a line: In vitro cytotoxic activity against HL60 (TB) cell line. To be noted: Homo sapiens. It counts as functional.
A further experiment concerns T47D. Briefly: In vitro cytotoxic activity against breast T-47D cell line. It counts as functional. The conditions noted are these: Homo sapiens.
The subject of a further experiment is SNB-19. The experiment in a line: In vitro cytotoxic activity against central nervous system (CNS) SNB-19 cell line. It counts as functional. To be noted: Homo sapiens.
A further experiment concerns MOLT-4. Briefly: In vitro cytotoxic activity against MOLT-4 cell line. To be noted: Homo sapiens.
In another experiment the test system is MCF7. The experiment in a line: In vitro anticancer activity against breast MCF-7 cell line. It counts as functional, Homo sapiens. In outline: as §1
The next experiment relates to CCRF-CEM. Briefly: In vitro cytotoxic activity against leukemia CCRF-CEM cell line. It counts as functional. To be noted: Homo sapiens.
A further experiment concerns SR. The experiment in a line: In vitro cytotoxic activity against SR cell line. It counts as functional. The conditions noted are these: Homo sapiens.
For a further experiment, the system named is SF-268. Briefly: In vitro anticancer activity against SF-268 (CNS) cell line. It counts as functional, Homo sapiens. In outline: as §1

Regarding `COc1cc2c(cc1OCc1ccccc1)N=C[C@@H]1C/C(=C\C(=O)NCCCN3C(=O)c4cccc5cccc(c45)C3=O)CN1C2=O`, the Activity with NCI-H460 turned out to be 0%; in the experiment on MCF7 it was 0%; in the experiment on SF-268, 1%. The GI50 in the experiment on HL-60 is 91 nM; in the experiment with T47D it was 34 nM; in the experiment with SNB-19, 80 nM; with MOLT-4 it was 55 nM; with CCRF-CEM, 62 nM; in the experiment with SR, below 10 nM.

In the case of `COc1cc2c(cc1OCc1ccccc1)N=C[C@@H]1C/C(=C\C(=O)NCCN3C(=O)c4cccc5cccc(c45)C3=O)CN1C2=O`, the Activity in the experiment on NCI-H460 is reported as 101%; in the experiment on MCF7, 89%; in the experiment with SF-268, 95%.

Take `COc1cc2c(cc1OCCCN1C(=O)c3cccc4cccc(c34)C1=O)N=C[C@@H]1C/C(=C\C(=O)NCCCN3C(=O)c4cccc5cccc(c45)C3=O)CN1C2=O`: the Activity in the experiment on NCI-H460 stood at 102%; in the experiment with MCF7 it was 86%; with SF-268, 97%.
